Article PMC9668306 (Science Advances, 2022)
Entries after “also recorded” stand apart in the source; their conditions may differ.

How the values were obtained:
[1] = target: T1, glutaminase enzyme (GLS-1) (Homo sapiens, UniProt O94925); test: GLS-1 inhibition, [3H]-glutamine radiolabel enzymatic assay; type: biochemical
T1 sequence (O94925 55-669): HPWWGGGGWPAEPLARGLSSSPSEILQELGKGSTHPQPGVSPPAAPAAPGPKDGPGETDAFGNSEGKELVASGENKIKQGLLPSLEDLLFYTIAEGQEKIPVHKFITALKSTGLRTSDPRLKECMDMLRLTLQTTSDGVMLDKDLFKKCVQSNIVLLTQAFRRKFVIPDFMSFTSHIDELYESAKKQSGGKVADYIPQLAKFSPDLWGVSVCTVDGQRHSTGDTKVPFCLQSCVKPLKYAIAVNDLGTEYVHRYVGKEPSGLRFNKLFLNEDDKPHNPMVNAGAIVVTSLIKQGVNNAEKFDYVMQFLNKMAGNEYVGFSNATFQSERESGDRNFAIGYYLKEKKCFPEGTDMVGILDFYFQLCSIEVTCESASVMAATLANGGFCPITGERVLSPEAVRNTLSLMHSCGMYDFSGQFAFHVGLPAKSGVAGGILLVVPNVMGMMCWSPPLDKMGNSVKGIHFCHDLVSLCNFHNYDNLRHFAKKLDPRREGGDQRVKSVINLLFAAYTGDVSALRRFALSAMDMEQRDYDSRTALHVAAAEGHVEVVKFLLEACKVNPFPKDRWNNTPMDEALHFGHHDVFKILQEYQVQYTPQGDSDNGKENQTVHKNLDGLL

P493B lymphoma cells = test: P493B lymphoma cell viability assay; type: cell-based; conditions: 72 h
FGAR = test: Tumor target engagement: tumor FGAR; type: in vivo, C57BL/6/CES1-/- mice; conditions: EL4 tumor, 1 hour after s.c. dose (DRP-104 2.6 mg/kg, DON 0.3 mg/kg)
GLS-1 = target: T2, GLS-1 (Mus musculus, UniProt D3Z7P3); test: Tumor target engagement: tumor GLS-1 activity; type: in vivo, C57BL/6/CES1-/- mice; conditions: EL4 tumor, 1 hour after s.c. dose
T2 sequence (D3Z7P3 55-674): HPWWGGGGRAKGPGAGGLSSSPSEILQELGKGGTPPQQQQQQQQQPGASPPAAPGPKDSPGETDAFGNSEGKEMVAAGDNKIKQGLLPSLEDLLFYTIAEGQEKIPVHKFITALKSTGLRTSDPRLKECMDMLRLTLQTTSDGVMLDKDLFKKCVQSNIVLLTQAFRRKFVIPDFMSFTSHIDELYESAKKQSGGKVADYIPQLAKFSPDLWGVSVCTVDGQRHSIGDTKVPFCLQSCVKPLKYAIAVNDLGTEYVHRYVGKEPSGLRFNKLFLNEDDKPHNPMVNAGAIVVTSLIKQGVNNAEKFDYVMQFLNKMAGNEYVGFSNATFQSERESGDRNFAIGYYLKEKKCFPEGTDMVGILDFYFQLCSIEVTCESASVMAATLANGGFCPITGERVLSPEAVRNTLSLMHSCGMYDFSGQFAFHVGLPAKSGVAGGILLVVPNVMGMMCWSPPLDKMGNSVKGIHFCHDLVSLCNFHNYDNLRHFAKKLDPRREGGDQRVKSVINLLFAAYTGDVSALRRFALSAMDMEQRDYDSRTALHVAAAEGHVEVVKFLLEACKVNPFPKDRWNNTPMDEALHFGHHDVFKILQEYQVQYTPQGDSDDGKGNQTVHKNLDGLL
How it was run: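 Test compound was dosed s.c. to EL4 tumor-bearing CES1−/− mice, and tumors were harvested 1 h post-dose. Tumor GLS-1 activity was quantified with a radiolabel-based enzymatic assay.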

EL4 tumors [2] = test: Antitumor efficacy, intravenous cohort, EL4 tumors; type: in vivo, C57BL/6/CES1-/- mice; conditions: 1 mg/kg DON eq. intravenously, 5 days per week for 2 weeks
How it was run: (§1)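 EL4 cells (0.3 × 10^6) were given s.c. in the right flank. At a mean tumour volume of about 400 mm3, mice were randomised (n = 8) to vehicle, parent drug 1 mg/kg or test compound 1 mg/kg DON equivalent, i.v., 5 days/week for 2 weeks. Tumour volume (calipers, […]), body weight and mortality were tracked; euthanasia followed IACUC tumour-volume or weight-loss guidelines.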

[3] = Tolerability, intravenous cohort; type: in vivo, C57BL/6/CES1-/- mice
How it was run: as §1

Complete blood count = type: in vivo, C57BL/6/CES1-/- mice; conditions: Avg of 3 animals, 1 mg/kg (eq.) iv, normal range 1.06-56.08
How it was run: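 In the EL4 i.v. cohort (vehicle, parent drug or test compound at 1 mg/kg DON equivalent, 5 days/week for 2 weeks), mice remaining at the end of treatment were sacrificed and blood was collected for a complete blood count.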

[4] = GI histopathology and scoring; type: in vivo, C57BL/6/CES1-/- mice; conditions: for GI histology (in words): 1 mg/kg DON eq. IV, end of treatment
[5] = 31 of 47 patients who received 2 weeks or more of DON therapy; cited from earlier work
[6] = cited from earlier work
[7] = Plasma stability, WT mouse plasma; type: in vitro ADME, WT C57BL/6 mouse; conditions: C57BL/6, mouse
[8] = Plasma stability, human plasma; type: in vitro ADME; conditions: % remaining at 60 minutes, 37°C
[9] = GI tissue homogenate stability and DON release; type: in vitro ADME, C57BL/6/CES1-/- mouse; conditions: C57BL/6/CES1-/-, mouse, GI tissue (jejunum) homogenate, pH 7.4
[10] = Intestinal S9 fraction stability and DON release; type: in vitro ADME; conditions: human
How it was run: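 Test compound at 10 μM was incubated with intestinal S9 fraction (final protein 1 mg/ml) at 37°C on an orbital shaker for 1 h, in triplicate. Reactions were quenched with three volumes of acetonitrile containing internal standard.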

recombinant CES1 enzyme = target: T3, recombinant CES1 enzyme (Homo sapiens, UniProt P23141); test: Recombinant CES1 enzyme stability; type: in vitro ADME; conditions: 20 μM, enzyme 10 μg/ml, up to 3 hours
T3 sequence (P23141 18-567): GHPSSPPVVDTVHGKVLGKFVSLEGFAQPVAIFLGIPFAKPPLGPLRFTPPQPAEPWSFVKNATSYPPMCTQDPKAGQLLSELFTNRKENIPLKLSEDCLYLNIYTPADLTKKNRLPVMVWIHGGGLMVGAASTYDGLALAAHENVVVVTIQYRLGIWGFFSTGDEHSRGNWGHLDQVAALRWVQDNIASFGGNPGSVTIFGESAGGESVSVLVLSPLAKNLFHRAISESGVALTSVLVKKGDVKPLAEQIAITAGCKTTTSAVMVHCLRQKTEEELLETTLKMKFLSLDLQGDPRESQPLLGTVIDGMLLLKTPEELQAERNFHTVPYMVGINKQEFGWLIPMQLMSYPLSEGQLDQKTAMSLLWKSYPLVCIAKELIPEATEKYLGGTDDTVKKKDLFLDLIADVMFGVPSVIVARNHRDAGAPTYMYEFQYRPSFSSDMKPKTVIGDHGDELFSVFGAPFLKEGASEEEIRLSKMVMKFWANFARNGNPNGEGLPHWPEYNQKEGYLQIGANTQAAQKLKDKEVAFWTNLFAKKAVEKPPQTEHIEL

[11] = PK of DRP-104, DON and M1 in EL4 tumor-bearing mice; type: in vivo, C57BL/6/CES1-/- mice; conditions: for intact DRP-104 concentration: BLQ = below the limit of quantitation
[12] = DRP-104 stability in EL4 tumor homogenate with protease/esterase inhibitors; type: in vitro ADME, mouse; conditions: no inhibitor, time 1 h
[13] = Metabolite identification; type: in vitro ADME, mouse; conditions: 60-min incubation
EL4 tumors [14] = test: Antitumor efficacy, subcutaneous dosing cohort, EL4 tumors; type: in vivo, C57BL/6/CES1-/- mice; conditions: 0.1, 0.3 and 1 mg/kg DON eq. subcutaneously, 5 days per week
How it was run: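 EL4 mouse lymphoma cells (0.3 × 10^6) were injected s.c. into the right flank of male and female C57BL/6/CES1−/− mice aged 6–8 weeks (25–30 g). Test compound was given s.c. at 0.1, 0.3 or 1 mg/kg DON equivalent, 5 days/week. Tumor length and width were measured by caliper, with volume = […]. Body weight and GI histology were tracked in parallel.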

[15] = Tolerability, subcutaneous dosing cohort; type: in vivo, C57BL/6/CES1-/- mice; conditions: 0.1, 0.3 and 1 mg/kg DON eq. subcutaneously
How it was run: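 EL4 tumour-bearing CES1−/− mice (0.3 × 10^6 cells s.c., right flank) received test compound at 0.1, 0.3 or 1 mg/kg DON equivalent s.c., 5 days/week. Tumour volume and body weight were recorded during dosing, with GI histology assessed alongside.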

EL4 tumors [16] = test: 13C5-glutamine flux analysis in EL4 tumors; type: in vivo, CES1-/- mice; conditions: 0.3 mg/kg DON eq. s.c., vehicle 19.99%
MC38 tumors [17] = test: Anti-PD-1 combination study, MC38 tumors; type: in vivo, C57BL/6/CES1-/- mice; conditions: MC38 tumor-bearing mice, same regimens
How it was run: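 Mice (4 male, 3 female per group, n = 7) got 5 × 10^5 MC38 cells s.c. in the right flank and were randomised at about 400 mm3 (about day 10). Arms: vehicle; anti-PD-1 100 μg i.p. on days 10, 12, 14 and 16; test compound 0.8 mg/kg s.c., 5 days/week for 4 weeks; combination. Endpoint: tumour >4000 mm3, ulceration, necrosis or functional deficit.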

[18] = Body weight in MC38 anti-PD-1 combination study; type: in vivo, C57BL/6/CES1-/- mice; conditions: MC38 tumor-bearing mice, throughout the experiment
MC38 tumors [19] = test: CD8 depletion study, MC38 tumors; type: in vivo, C57BL/6/CES1-/- mice; conditions: MC38, CD8+ T cell-depleting antibodies versus isotype
How it was run: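 MC38-bearing CES1−/− mice received anti-mouse CD8β (clone 53-5.8) or rat IgG1 isotype (clone HRPN), 5 mg/kg, the day before implantation, the day after and weekly thereafter; depletion was checked by flow cytometry. Test compound was given at 0.3 mg/kg DON equivalent s.c., 5 days/week, and individual tumour growth was followed.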

[N-]=[N+]=CC(=O)CC[C@H](N)C(=O)O [DON, 6-Diazo-5-oxo-L-norleucine, reference compound]
IC50 [1]: 10 ± 0.3 µM
EC50 (P493B lymphoma cells): 4 ± 0.6 µM
tumor FGAR increase versus vehicle (FGAR): > 80 fold
tumor GLS-1 activity versus vehicle (in words) (GLS-1): significant inhibition of tumor GLS-1 activity
tumor response (in words) (EL4 tumors [2]): complete regression of the tumor
body weight reduction ([3]; 1 mg/kg intravenously, 5 days per week for 2 weeks): 20 to 30%
mice that required euthanasia based on IACUC weight loss guidelines ([3]; 1 mg/kg intravenously, 5 days/week for 2 weeks): 63%
WBC (Complete blood count): 0.93 ± 0.18 K/uL
GI histology (in words) [4]: severe GI toxicity
patients with stable disease or regression [5]: 66%

CCCCCOC(=O)Nc1nc(=O)n([C@@H]2O[C@H](C)[C@@H](O)[C@H]2O)cc1F [capecitabine]
average 5-fluorouracil concentration in tumor versus adjacent healthy tissue [6]: 3.2 fold

CC(=O)N[C@@H](Cc1c[nH]c2ccccc12)C(=O)N[C@@H](CCC(=O)C=[N+]=[N-])C(=O)OC(C)C [DRP-104, isopropyl(S)-2-((S)-2-acetamido-3-(1H-indol-3-yl)-propanamido)-6-diazo-5-oxo-hexanoate]
inhibition of GLS-1 (in words) ([1]; intact compound): inactive
remaining at 1 h, 20 μM [7]: 0%
remaining at 1 h, 20 μM [8]: > 90%
remaining at 1 h, 20 μM [9]: 0%
remaining at 1 h, 10 μM [10]: 0%
metabolism by recombinant CES1 (in words) (recombinant CES1 enzyme): CES1 was capable of metabolizing DRP-104 to M1 metabolite
EC50 (P493B lymphoma cells): 10 ± 1.9 µM
intact DRP-104 concentration ([11]; GI tissue): no DRP-104 was observed
AUC0-t ([11]; plasma, after DRP-104 2.6 mg/kg s.c., 2.6 mg/kg): 0.65 nmol hour/ml or nmol hour/g
intact DRP-104 concentration ([11]; tumor): no DRP-104 was observed
tumor FGAR increase versus vehicle (FGAR): > 80 fold
tumor GLS-1 activity versus vehicle (in words) (GLS-1): significant inhibition of tumor GLS-1 activity
% DRP-104 remaining [12]: 0%
metabolites found (MET-ID) ([13]; GI tissue homogenate): only the M1 metabolite
metabolites found (MET-ID) ([13]; tumor homogenate): both DON and M1 metabolite
tumor response (in words) (EL4 tumors [2]): complete regression of the tumor
deaths (in words) ([3]; 1 mg/kg DON eq. intravenously): no deaths were observed
body weight (in words) ([3]; 1 mg/kg DON eq. intravenously, 5 days per week for 2 weeks): maintained their body weight
tumor growth (in words) (EL4 tumors [14]): dose-dependent inhibition of tumor growth; also recorded: complete tumor regression at the higher two doses
overt toxicity (in words) [15]: No overt signs of toxicity
GI histology (in words) [4]: improvement in all these parameters
GI morphology (in words) ([4]; 1 mg/kg DON eq. subcutaneously): mild lymphocytic infiltration
GI morphology (in words) ([4]; 0.1 and 0.3 mg/kg DON eq. subcutaneously): normal
M+5 isotopologue share of the total glutamate pool (EL4 tumors [16]): 14.66%
survival (in words) (MC38 tumors [17]): enhanced survival compared to vehicle
effect on body weight (in words) [18]: no substantial effect on body weight
dependence of efficacy on CD8+ T cells (in words) (MC38 tumors [19]): completely dependent

COc1ccc(/C=C\c2cc(OC)c(OC)c(OC)c2)cc1OP(=O)(O)O [CA4P, combretastatin A4 phosphate]
tumor versus plasma delivery (in words) [6]: two- to threefold
